# Measurements as given in ChEMBL document CHEMBL3871264, “Design of a novel thiophene inhibitor of 15-lipoxygenase-1 with both anti-inflammatory and neuroprotective properties” (Eur J Med Chem, 2016).
# Calls of active or inactive are those of the source. No cut-off for these calls is given here.
# Legend:
# [1] = molecular target: T1, Polyunsaturated fatty acid lipoxygenase ALOX15 (Homo sapiens) (UniProt P16050); experiment: Competitive inhibition of human 15-LOX-1 assessed as apparent Vmax at 5 uM by Lineweaver-Burk plot analysis (reference value: 1.6 +/- 0.2 10^-4abs/s)
# T1 sequence (whole entry): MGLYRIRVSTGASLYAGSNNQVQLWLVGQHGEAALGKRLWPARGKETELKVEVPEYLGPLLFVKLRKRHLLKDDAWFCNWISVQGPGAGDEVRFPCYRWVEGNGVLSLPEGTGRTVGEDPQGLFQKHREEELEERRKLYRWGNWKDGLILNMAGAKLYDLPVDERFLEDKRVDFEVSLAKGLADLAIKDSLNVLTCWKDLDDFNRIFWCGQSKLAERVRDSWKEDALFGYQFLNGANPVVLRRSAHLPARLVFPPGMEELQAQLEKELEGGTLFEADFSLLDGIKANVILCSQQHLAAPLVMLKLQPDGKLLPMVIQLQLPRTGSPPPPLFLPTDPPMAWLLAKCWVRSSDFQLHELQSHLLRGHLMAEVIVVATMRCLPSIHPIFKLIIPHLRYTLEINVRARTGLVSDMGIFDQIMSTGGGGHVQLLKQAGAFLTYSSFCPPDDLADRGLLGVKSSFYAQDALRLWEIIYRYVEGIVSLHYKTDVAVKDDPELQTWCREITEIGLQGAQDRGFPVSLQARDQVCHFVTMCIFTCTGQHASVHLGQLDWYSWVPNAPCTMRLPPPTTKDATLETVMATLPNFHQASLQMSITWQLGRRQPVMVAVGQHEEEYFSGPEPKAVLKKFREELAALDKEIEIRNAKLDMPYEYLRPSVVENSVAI
# How it was run: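 Purified enzyme activity was read as UV absorbance at 234 nm of the product formed from linoleic acid substrate, in 96-well format. Substrate-dependence runs were done with and without inhibitor. Apparent Km and Vmax were derived from Lineweaver-Burk plots.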
# [2] = molecular target: T2, Polyunsaturated fatty acid lipoxygenase ALOX15 (Mus musculus) (UniProt P39654); experiment: Inhibition of 15-LOX-1 in mouse HT22 cells assessed as protection against glutamate-induced cell impedance at 5 to 10 uM cotreated with glutamate measured for 16 to 20 hrs by real time cell viability assay; assay type: cell-based; conditions: HT-22
# T2 sequence (whole entry): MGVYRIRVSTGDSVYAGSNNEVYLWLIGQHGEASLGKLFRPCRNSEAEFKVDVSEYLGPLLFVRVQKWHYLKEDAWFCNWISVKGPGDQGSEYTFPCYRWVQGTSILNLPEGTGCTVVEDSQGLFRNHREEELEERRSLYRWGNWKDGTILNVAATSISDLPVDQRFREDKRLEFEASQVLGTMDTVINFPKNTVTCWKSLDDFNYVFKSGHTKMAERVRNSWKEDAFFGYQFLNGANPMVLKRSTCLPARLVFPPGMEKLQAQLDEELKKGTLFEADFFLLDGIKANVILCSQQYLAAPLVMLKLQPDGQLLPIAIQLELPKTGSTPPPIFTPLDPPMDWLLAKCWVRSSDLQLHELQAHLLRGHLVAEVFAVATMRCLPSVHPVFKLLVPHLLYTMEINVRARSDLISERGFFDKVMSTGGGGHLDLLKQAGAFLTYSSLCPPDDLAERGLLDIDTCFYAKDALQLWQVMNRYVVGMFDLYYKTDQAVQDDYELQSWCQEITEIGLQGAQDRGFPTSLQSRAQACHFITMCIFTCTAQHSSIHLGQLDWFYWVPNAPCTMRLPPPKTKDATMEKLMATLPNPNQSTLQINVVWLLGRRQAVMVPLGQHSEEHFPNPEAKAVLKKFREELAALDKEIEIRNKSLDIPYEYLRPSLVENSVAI
# How it was run: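 HT-22 cells were seeded at 8x10^3 per well, incubated overnight, then given 4 mM glutamate. Inhibitor was either co-applied (1-20 µM; PD146176 at 1 µM) or added at 10 µM 2, 4, 6 or 8 h after glutamate. Impedance was recorded in real time for 16-20 h, with cell index normalized just before glutamate addition.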
# [3] = molecular target: T2, Polyunsaturated fatty acid lipoxygenase ALOX15 (Mus musculus); experiment: Inhibition of 15-LOX-1 in C57bl/6 mouse precision-cut lung slices assessed as reduction in LPS-stimulated IL-8 mRNA expression level at 50 uM incubated for 20 hrs followed by LPS stimulation for 4 hrs in presence of linoleic acid by RT-qPCR analysis
# How it was run: (§1)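 Lung slices, 250 μm, were cut from agarose-filled lungs of male C57bl/6 mice aged 8-10 weeks and cultured at 37 °C in 5% CO2 in supplemented DMEM, 3 slices per well. Inhibitor was given for 20 h with 10 μM linoleic acid. For the last 4 h, 10 ng/ml LPS plus 10 ng/ml IFNγ were added. Read-out was RT-qPCR (10 ng cDNA, GAPDH assay included), in duplicate or triplicate wells, as fold change versus LPS/linoleic acid control, with 4-6 independent experiments.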
# [4] = molecular target: T2, Polyunsaturated fatty acid lipoxygenase ALOX15 (Mus musculus); experiment: Inhibition of 15-LOX-1 in C57bl/6 mouse precision-cut lung slices assessed as reduction in LPS-stimulated IL-6 mRNA expression level at 5 uM incubated for 20 hrs followed by LPS stimulation for 4 hrs in presence of linoleic acid by RT-qPCR analysis; how it was run: as §1
# [5] = molecular target: T2, Polyunsaturated fatty acid lipoxygenase ALOX15 (Mus musculus); experiment: Inhibition of 15-LOX-1 in mouse HT22 cells assessed as protection against glutamate-induced cell death by measuring increase in cell viability at 10 uM incubated up to 8 hrs following glutamate challenge by MTT assay; assay type: cell-based; conditions: HT-22
# How it was run: (§2)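 HT-22 cells were seeded at 8x10^3 per well and incubated overnight. They were challenged with 4 mM glutamate in DMEM/10% FCS. Inhibitor was given either with glutamate (1-20 µM; PD146176 at 1 µM) or added at 5 or 10 µM 2, 4, 6 or 8 h after glutamate. After 14-16 h, MTT was added at 0.5 mg/mL for 1 h at 37 °C. Formazan was dissolved in DMSO and read at 570 nm minus 630 nm background, expressed relative to control. Three experiments were run with 6-8 replicates each.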
# [6] = molecular target: T2, Polyunsaturated fatty acid lipoxygenase ALOX15 (Mus musculus); experiment: Inhibition of 15-LOX-1 in mouse HT22 cells assessed as protection against glutamate-induced cell death by measuring increase in cell viability up to 20 uM cotreated with glutamate for 14 to 16 hrs by MTT assay; assay type: cell-based; conditions: HT-22; how it was run: as §2
# [7] = molecular target: T2, Polyunsaturated fatty acid lipoxygenase ALOX15 (Mus musculus); experiment: Inhibition of 15-LOX-1 in C57bl/6 mouse precision-cut lung slices assessed as reduction in LPS-stimulated IL-12b mRNA expression level at 5 uM incubated for 20 hrs followed by LPS stimulation for 4 hrs in presence of linoleic acid by RT-qPCR analysis; how it was run: as §1
# [8] = molecular target: T2, Polyunsaturated fatty acid lipoxygenase ALOX15 (Mus musculus); experiment: Inhibition of 15-LOX-1 in C57bl/6 mouse precision-cut lung slices assessed as reduction in LPS-stimulated iNOS mRNA expression level at 50 uM incubated for 20 hrs followed by LPS stimulation for 4 hrs in presence of linoleic acid by RT-qPCR analysis; how it was run: as §1
# [9] = molecular target: T2, Polyunsaturated fatty acid lipoxygenase ALOX15 (Mus musculus); experiment: Inhibition of 15-LOX-1 in C57bl/6 mouse precision-cut lung slices assessed as reduction in LPS-stimulated IL-6 mRNA expression level at 50 uM incubated for 20 hrs followed by LPS stimulation for 4 hrs in presence of linoleic acid by RT-qPCR analysis; how it was run: as §1
compound,measurement,setting,value
CCCCNC(=O)c1cc(-c2ccccc2)sc1N,Vmax(app),[1],1.5 ×10⁻⁴ abs/s
same,inhibition,[2],Active
same,inhibition,[3],50%
same,inhibition,[4],Active
same,inhibition,[5],Active
same,inhibition,[6],Dose-dependent effect
same,inhibition,[7],Active
same,inhibition,[8],50%
same,inhibition,[9],50%
